Results: ChEMBL document CHEMBL1145772, “Antiinflammatory, gastrosparing, and antiplatelet properties of new NO-donor esters of aspirin” (J Med Chem, 2003)

What was measured:
[1] = Percent unaltered compound in human serum after 1 hr of incubation; assay type: ADME; conditions: read-out: Unaltered compound
How it was run: (§1)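 Compound is incubated in human serum at 37 °C for 1 min or 1 h. Samples are then deproteinized with acetonitrile containing 0.1% TFA and centrifuged at 9600g for 10 min. The remaining intact compound is quantified by reversed-phase HPLC on an RP-18 column at 40 °C, using a 25–80% acetonitrile/0.1% TFA gradient, with UV detection at 224 nm.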

[2] = Percent unaltered compound in human serum after 1 min of incubation; assay type: ADME; conditions: read-out: Unaltered compound; how it was run: as §1
[3] = species on record: Homo sapiens; assay: Inhibition of ADP-induced human platelet rich plasma aggregation at 50 uM concentration; assay type: functional
How it was run: (§2)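 Human platelet-rich plasma is prepared from citrated venous blood of drug-free healthy volunteers (at least 2 weeks) by spinning at 200g for 20 min. Compound is added 10 min before the agonist, either ADP or collagen at […]. Light-transmission aggregation is recorded under stirring at 1000 rpm, 37 °C, for 5 min. Inhibition is expressed relative to vehicle (<0.5% DMSO) controls. The top concentration is 50 µM. pIC50 is fitted by nonlinear regression when inhibition exceeds 50%.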

[4] = species on record: Homo sapiens; assay: Inhibition of collagen-induced human platelet rich plasma aggregation; assay type: functional; how it was run: as §2
[5] = NO release in the presence of 1:5 molar excess of L-cysteine, value expressed as % mol/mol of NO2-
How it was run: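 Compound is dissolved in pH 7.4 buffered water/methanol and incubated for 1 h at 37 °C with a 1:5 molar excess of L-cysteine (5 × 10^-4 M). Griess reagent is added, and absorbance at 540 nm is read after 10 min at room temperature. Nitrite is reported as % mol/mol, mean ± SEM.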

[6] = species on record: Homo sapiens; assay: Inhibition of collagen-induced human platelet rich plasma aggregation at 50 uM concentration; assay type: functional; how it was run: as §2
[7] = species on record: Homo sapiens; assay: Inhibition of collagen-induced human platelet rich plasma aggregation at 50 uM concentration in presence of 40 uM HbO2; assay type: functional
How it was run: (§3)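 Aggregation of human PRP is triggered by ADP or by collagen at […], and read by light transmission (stirring, 37 °C, 5 min). Compound is given 10 min before the agonist. The NO scavenger oxyhaemoglobin or the sGC inhibitor ODQ (100 µM) is included to probe NO/sGC involvement. The value is % inhibition versus vehicle control at the top tested concentration of 50 µM.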

[8] = species on record: Homo sapiens; assay: Inhibition of ADP-induced human platelet rich plasma aggregation at 50 uM concentration in presence of 100 uM ODQ; assay type: functional; how it was run: as §3
[9] = species on record: Homo sapiens; assay: Inhibition of ADP-induced human platelet rich plasma aggregation at 50 uM concentration in presence of 40 uM HbO2; assay type: functional; how it was run: as §3
[10] = species on record: Homo sapiens; assay: Inhibition of collagen-induced human platelet rich plasma aggregation at 50 uM concentration in presence of 100 uM ODQ; assay type: functional; how it was run: as §3

SMILES | remaining at 1 h [1] | remaining at 1 min [2] | inhibition at 50 µM [3] | Inhibition [4] | NO release [5] | inhibition at 50 µM [6] | Inhibition [7] | Inhibition [8] | Inhibition [9] | Inhibition [10]
CC(=O)Oc1ccccc1C(=O)OCc1no[n+]([O-])c1C | 0% | 2.5% | 17.8% | 18.6% | 0 | – | – | – | – | –
CC(=O)Oc1ccccc1C(=O)OCc1nonc1C(N)=O | 0% | 0% | 7.6% | – | – | 16.7% | – | – | – | –
CC(=O)Oc1ccccc1C(=O)OCCCOc1nonc1-c1ccccc1 | 3.9% | 39.3% | 16.9% | – | – | 0.7% | – | – | – | –
CC(=O)Oc1ccccc1C(=O)OCc1no[n+]([O-])c1C(N)=O | 0% | 0% | – | – | 3.8 | – | 14.4% | 22.6% | 28.6% | 18.5%
CC(=O)Oc1ccccc1C(=O)OCCCOc1no[n+]([O-])c1-c1ccccc1 | 3.8% | 38.8% | – | – | 0.35 | – | – | – | – | –
CC(=O)Oc1ccccc1C(=O)OCc1nonc1C | 0% | 0% | 23.2% | – | – | 1.5% | – | – | – | –
CC(=O)Oc1ccccc1C(=O)OCCCO[N+](=O)[O-] | 0% | 0% | 18.3% | – | 0.18 | 12.3% | – | – | – | –
CC(=O)Oc1ccccc1C(=O)OCc1no[n+]([O-])c1C#N | 0% | 0% | – | – | 32.3 | – | – | – | – | –
CC(=O)Oc1ccccc1C(=O)OCc1nonc1C#N | 0% | 0% | 14.8% | – | – | 27.9% | – | – | – | –
CC(=O)Oc1ccccc1C(=O)OCCCOc1no[n+]([O-])c1S(=O)(=O)c1ccccc1 | 9.3% | 43.7% | – | – | 37.1 | – | – | – | – | –
CC(=O)Oc1ccccc1C(=O)OCCCOc1nonc1S(=O)(=O)c1ccccc1 | 8.1% | 47.6% | 3.3% | – | – | 14.8% | – | – | – | –
CCCOC(=O)c1ccccc1OC(C)=O | 0% | 0% | 18.1% | – | – | 14.4% | – | – | – | –
